Square brackets hold non-standard residues; d marks the D form. Peptide text beside a SMILES is read from it. NMeF = CN[C@@H](Cc1ccccc1)C(=O)O
Experiments:
[1] = biological target: Delta-type opioid receptor (Mus musculus, UniProt P32300); experiment: Inhibitory concentration required for 50 percent inhibition of opioid receptor delta 1 induced contractions in mouse vas deferens (MVD) smooth muscle contraction assays; format: functional
How it was run: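 Electrically stimulated MVD (male ICR mice, 25-40 g) and GPI longitudinal muscle myenteric plexus strips (male Hartley guinea pigs, 250-500 g). Baths held 37 °C oxygenated Krebs bicarbonate (Mg-free for MVD), tension 1 g GPI / 0.5 g MVD. Stimulation 0.1 Hz, 0.4 ms pulses (2 ms MVD), supramaximal voltage. […] IC50 from two to four tissues by nonlinear least squares.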

Mu-type opioid receptor = Mu-type opioid receptor (Cavia porcellus, UniProt P97266); experiment: Inhibitory concentration for inhibition of Opioid receptor mu 1 induced contractions in guinea pig ileum (GPI) smooth muscle assays; format: functional, tissue-based
Mu-type opioid receptor, sequence (P97266 whole entry): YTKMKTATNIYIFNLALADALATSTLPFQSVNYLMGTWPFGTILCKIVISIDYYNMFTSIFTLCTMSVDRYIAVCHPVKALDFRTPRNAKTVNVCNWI
How it was run: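 Electrically stimulated MVD (male ICR mice, 25-40 g) and GPI longitudinal muscle myenteric plexus strips (male Hartley guinea pigs, 250-500 g). Baths held 37 °C oxygenated Krebs bicarbonate (Mg-free for MVD), tension 1 g GPI / 0.5 g MVD. Stimulation 0.1 Hz, 0.4 ms pulses (2 ms MVD), supramaximal voltage. IC50 from two to four tissues by nonlinear least squares.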

[2] = biological target: Delta-type opioid receptor (Mus musculus) (UniProt P32300); settings: Vas deferens; filed as agonist
Delta-type opioid receptor (Mus musculus), sequence (P32300 whole entry): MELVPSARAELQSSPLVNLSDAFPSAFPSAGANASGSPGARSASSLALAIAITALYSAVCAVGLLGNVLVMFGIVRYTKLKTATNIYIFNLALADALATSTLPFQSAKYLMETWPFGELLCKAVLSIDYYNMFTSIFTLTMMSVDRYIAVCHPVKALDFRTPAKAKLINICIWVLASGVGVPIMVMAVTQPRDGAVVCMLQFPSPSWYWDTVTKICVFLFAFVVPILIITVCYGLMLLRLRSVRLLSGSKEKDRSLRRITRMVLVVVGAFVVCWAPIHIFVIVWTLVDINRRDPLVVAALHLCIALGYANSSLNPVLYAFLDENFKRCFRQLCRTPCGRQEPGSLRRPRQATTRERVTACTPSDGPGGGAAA

[3] = biological target: Mu-type opioid receptor (Cavia porcellus) (UniProt P97266); settings: Ileum, filed as agonist
Mu-type opioid receptor (Cavia porcellus), sequence (P97266 whole entry): as the sequence (P97266 whole entry) above

Delta-type opioid receptor, sequence (P32300 whole entry): as the sequence (P32300 whole entry) above

SMILES: CN(C(=O)[C@@H]1CCCN1C(=O)[C@@H](N)Cc1ccc(O)cc1)[C@@H](Cc1ccccc1)C(=O)N1CCC[C@@H]1C(N)=O (H-YP[NMeF][dP]-NH2)
- IC50 [1]: 243 nM
- IC50 (Mu-type opioid receptor): 59.4 nM
- Ke [2]: Agonist
- Ke [3]: Agonist
